The text below walks through data of paper PMC7036014 (Molecular cell, 2019).

Positions count from the first letter of the chain named.

The target of experiment [1] is T1, SIRT1 (Homo sapiens, UniProt Q96EB6).
T1 sequence (Q96EB6 1-747): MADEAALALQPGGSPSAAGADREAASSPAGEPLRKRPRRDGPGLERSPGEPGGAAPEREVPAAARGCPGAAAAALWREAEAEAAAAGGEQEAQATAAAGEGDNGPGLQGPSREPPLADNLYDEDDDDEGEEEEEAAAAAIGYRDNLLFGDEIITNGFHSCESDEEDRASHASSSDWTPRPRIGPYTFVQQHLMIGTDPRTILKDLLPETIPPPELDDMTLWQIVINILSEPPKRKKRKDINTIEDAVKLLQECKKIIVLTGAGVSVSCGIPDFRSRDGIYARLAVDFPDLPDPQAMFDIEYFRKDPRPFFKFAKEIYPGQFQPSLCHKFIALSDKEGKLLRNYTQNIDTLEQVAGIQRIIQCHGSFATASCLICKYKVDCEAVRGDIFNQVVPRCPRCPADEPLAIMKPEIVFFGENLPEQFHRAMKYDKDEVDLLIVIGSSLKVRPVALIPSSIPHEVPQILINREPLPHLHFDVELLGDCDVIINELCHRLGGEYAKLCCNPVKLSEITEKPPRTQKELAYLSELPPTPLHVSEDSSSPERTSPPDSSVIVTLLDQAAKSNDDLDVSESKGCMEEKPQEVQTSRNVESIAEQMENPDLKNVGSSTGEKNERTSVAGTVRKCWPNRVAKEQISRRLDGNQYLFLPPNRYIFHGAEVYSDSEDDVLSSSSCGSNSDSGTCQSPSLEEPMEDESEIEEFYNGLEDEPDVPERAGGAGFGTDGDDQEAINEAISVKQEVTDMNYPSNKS
Kind of experiment: HPLC-MS/MS SIRT1 deacetylation assay with acetylated peptide substrates. Type of experiment: biochemical. Put shortly:
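Recombinant SIRT1 (1 μM, E. coli-expressed) incubated with acetylated peptide (0–250 μM) plus fatty acid in 25 mM Tris, pH 8.0, 50 mM NaCl, 1 mM DTT, 1 mM NAD+ for 60 min at 37°C. Deacetylation quantified by HPLC-MS/MS with positive-mode electrospray. Km, Vmax and kcat obtained from Lineweaver-Burk plots.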

Experiment [2] concerns the target T1, SIRT1. Put plainly: 1,8-ANS displacement assay, SIRT1. Type of experiment: binding.
In experiment [3] the target is T2, recombinant full-length murine PLIN5 (Mus musculus, UniProt Q8BVZ1).
T2 sequence (Q8BVZ1 1-463): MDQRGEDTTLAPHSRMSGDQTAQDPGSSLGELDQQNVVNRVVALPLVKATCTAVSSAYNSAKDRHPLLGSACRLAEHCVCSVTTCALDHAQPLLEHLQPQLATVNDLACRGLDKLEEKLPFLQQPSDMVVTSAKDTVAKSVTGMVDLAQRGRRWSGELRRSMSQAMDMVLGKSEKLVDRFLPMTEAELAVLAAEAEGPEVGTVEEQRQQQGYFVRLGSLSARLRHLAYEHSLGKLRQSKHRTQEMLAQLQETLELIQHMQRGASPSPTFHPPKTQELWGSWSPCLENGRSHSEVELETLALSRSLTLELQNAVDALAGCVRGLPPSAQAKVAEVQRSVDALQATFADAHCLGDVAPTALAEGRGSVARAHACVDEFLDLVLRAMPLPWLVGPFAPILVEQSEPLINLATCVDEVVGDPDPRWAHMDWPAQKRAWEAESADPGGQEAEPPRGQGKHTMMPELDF
Kind of experiment: Intrinsic tryptophan fluorescence quenching binding assay, PLIN5. The essentials: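 Protein at 150 nM in 10 mM NaH2PO4, pH 7.5, titrated with ethanolic fatty acid. Excitation 295 nm, emission scanned 300–400 nm. Signal corrected for buffer-plus-ligand background. ΔF (F0−F) plotted against ligand to give a saturation curve. Kd taken from linear regression of the double-reciprocal transform. PLIN5: untagged full-length murine recombinant protein, n=4.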

Another experiment deals with T3, PLIN5 (Mus musculus, UniProt Q8BVZ1).
T3 sequence (Q8BVZ1 1-463): T2 sequence (Q8BVZ1 1-463)
Kind of experiment: 1,8-ANS displacement assay, PLIN5. Type of experiment: binding, murine. The essentials: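 Untagged recombinant PLIN5 (His-MBP tag removed by TEV protease) at 1 μM with 500 nM 1,8-ANS in 50 mM sodium phosphate, pH 7.5, 25°C. Competitor lipids added in increasing amounts, each mixed 60 s before reading fluorescence. I50 taken from the normalized displacement curve. Ki = I50/(1+[L]/KD), using the ANS KD from a Scatchard analysis of a protein titration.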

The next experiment concerns the target T4, PLIN5-pD (Mus musculus, UniProt Q8BVZ1, S155A).
T4 sequence (Q8BVZ1 1-463 S155A): T2 sequence (Q8BVZ1 1-463) with S155A
Put plainly: Circular dichroic analysis of PLIN5-pD with ligand. Conditions: addition of ligand. More on the design: species or system murine. Put shortly: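 Far-UV CD spectra of the PLIN5 phospho-mutants in 10 mM NaH2PO4, pH 7.5, with 10 mM NaCl, with and without ligand. Run at 25°C in a 1 mm path cuvette. Ligand incubated 2–5 min before each scan. Each spectrum is the average of ten scans, repeated in triplicate.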

The mark [4] stands for this setting: acetylated FOXO3a peptide substrate.
Setting [5] is: acetylated PGC-1α peptide substrate.
The mark [6] stands for this setting: fixed amounts of PGC-1α, FOXO3a and H3 peptides, 150 or 600 nM 18:1.

Turning to `CCCCCCCC/C=C\CCCCCCCC(=O)O` [18:1, oleic acid], the “effect on Km and catalytic efficiency on co-addition with resveratrol” value at SIRT1 [1] (PGC-1α peptide, co-addition of 18:1 and resveratrol vs single compound) is “not additive”. On SIRT1 [1] (setting [4]), the “Km of SIRT1 towards the FOXO3a peptide” value was “reduced” and the “SIRT1 catalytic efficiency towards the FOXO3a peptide” value is listed as “increased”. At SIRT1 [1] (setting [5]), the “Km of SIRT1 towards the PGC-1α peptide” value is “lowering”, the “SIRT1 catalytic efficiency (Kcat/Km) towards the PGC-1α peptide” value is recorded as “increase” and the enzyme velocity entry was “without a significant change”. For the same compound, at SIRT1 [1] (setting [6]), the “deacetylase activity towards FOXO3a and PGC-1α peptides, competition assay” value was “increased”; the “deacetylase activity towards H3, competition assay” value is recorded as “decreased”. In addition, the “activation of SIRT1 towards mutant p53 peptide (p53-W)” value on SIRT1 [1] (p53-W peptide, 250 nM 18:1, 10 μM resveratrol, 1 μM SRT1720) is “activated”. Also, the “allosteric activation of SIRT1 towards wild-type p53 peptide” value on SIRT1 [1] (p53 peptide lacking hydrophobic residue at +1 or +6) is “did not respond”. Also, the Ki (commonly a dissociation constant, usually derived from enzyme kinetics or from competition with a known ligand) on SIRT1 [2] turned out to be 5.6 ± 0.12 µM. Also, the Kd (as a rule, the free concentration of one partner at which half of the binding sites on the other are occupied at equilibrium, for simple one-to-one binding) in experiment [3] came to 0.089 ± 0.002 µM. For the same compound, in experiment [3] (tryptophan fluorescence), the “binding curve, PLIN5” value was “Saturable binding curves”. Also, the Ki on PLIN5 turned out to be 4 ± 0.13 µM. Moreover, the “CD spectrum changes of PLIN5-pD” value on PLIN5-pD is “more subtle changes”.
